Holding throughout (assay type): functional
Experiment [1] relates to Mus musculus. Put plainly: Compound was evaluated for the sedative property by the rotarod test at 150 mg/kg. Put shortly: (§1)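 Motor coordination was tested on the rotorod in groups of 10 female Swiss CD1 mice (18-23 g). Drug or vehicle was given orally, test compounds in dilute HCl (pH 3), 60 min before testing.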
In general terms: In the rotarod test animals must keep their balance on a rotating rod.

In experiment [2] the test system is Mus musculus. Put plainly: Evaluated for Bicuculline-induced lethality (anticonvulsant activity) when administered orally in mice. The settings on record: po. The procedure, abridged:
(§2)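 Female Swiss albino CD1 mice (18-23 g), oral dosing (20 mL/kg); test compounds dissolved in dilute HCl (pH 3), reference drugs suspended in 5% gum tragacanth. Bicuculline challenge, scoring protection from seizures and from lethality. […] Weakly active agents reported as percent protected at the stated dose.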

For experiment [3], the system named is Mus musculus. Put plainly: Compound was evaluated for the sedative property by the rotarod test at 20 mg/kg. Put shortly: as §1
Experiment [4] concerns Mus musculus. Put plainly: Evaluated for Bicuculline-induced seizures (anticonvulsant activity) when administered orally in mice. As to conditions: po. The procedure, abridged:
(§3)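 Female Swiss CD1 mice (18-23 g) were dosed orally at 20 mL/kg, test compounds in dilute HCl (pH 3) and references in gum tragacanth. Protection against bicuculline- or pentylenetetrazole-induced clonic/tonic seizures and lethality was scored.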

In experiment [5] the test system is Mus musculus. Put plainly: Evaluated for anticonvulsant activity when administered orally in mice by Maximal electroshock (MES). The settings on record: po. Put shortly:
(§4)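 Female Swiss CD1 mice (18-23 g), groups of 10, were dosed orally at 20 mL/kg. Test compounds were given in dilute HCl (pH 3) and references in 5% gum tragacanth, 60 min before a 60-V alternating current for 0.3 s through corneal electrodes. Protection meant abolition of the hindlimb tonic extensor component.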
In general terms: The maximal electroshock test induces tonic seizures with an electrical stimulus.

The test system of experiment [6] is Mus musculus. Put plainly: Compound was evaluated for Bicuculline-induced lethality (anticonvulsant activity) when administered 250 mg/kg orally in mice. As to conditions: route oral. The procedure, abridged:
as §2

Experiment [7] concerns Mus musculus. Put plainly: Compound was evaluated for Bicuculline-induced seizures (anticonvulsant activity) when administered 250 mg/kg orally in mice. The settings on record: route oral. Put shortly: as §3
Experiment [8] concerns Mus musculus. Put plainly: Compound was evaluated for the sedative property by the rotarod test at 250 mg/kg. The procedure, abridged:
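Rotorod motor-coordination test in female Swiss albino CD1 mice (18-23 g). Groups of 10 mice dosed with test drug or vehicle 60 min before testing; test compounds dissolved in dilute HCl (pH 3).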

The subject of experiment [9] is Mus musculus. Put plainly: Compound was evaluated for anticonvulsant activity when administered 250 mg/kg orally in mice Maximal electroshock (MES). The settings on record: route oral. Put shortly:
as §4

Experiment [10] has as its system Mus musculus. Put plainly: Anticonvulsant activity when administered 100 mg/kg orally in mice Maximal electroshock (MES). The settings on record: route oral. Put shortly:
as §4

Experiment [11] relates to Mus musculus. Put plainly: Evaluated for Bicuculline-induced seizures (anticonvulsant activity) when administered at 100 mg/kg orally in mice. As to conditions: route oral. The procedure, abridged: as §3
In experiment [12] the test system is Mus musculus. Put plainly: Compound was evaluated for the sedative property by the rotarod test at 10 mg/kg. Put shortly: as §1
The subject of experiment [13] is Mus musculus. Put plainly: Compound was evaluated for Bicuculline-induced seizures (anticonvulsant activity) when administered 10 mg/kg orally in mice. The settings on record: route oral. Put shortly:
as §2

For experiment [14], the system named is Mus musculus. Put plainly: Compound was evaluated for anticonvulsant activity when administered 10 mg/kg orally in mice Maximal electroshock (MES). As to conditions: route oral. Put shortly:
as §4

For experiment [15], the system named is Mus musculus. Put plainly: Compound was evaluated for the sedative property by the rotarod test at 1 mg/kg. The procedure, abridged:
as §1

Experiment [16] concerns Mus musculus. Put plainly: Compound was evaluated for anticonvulsant activity when administered 1 mg/kg orally in mice Maximal electroshock (MES). As to conditions: route oral. The procedure, abridged:
as §4

Experiment [17] relates to Mus musculus. Put plainly: Compound was evaluated for Bicuculline-induced seizures (anticonvulsant activity) when administered 1 mg/kg orally in mice. As to conditions: route oral. Put shortly:
as §2

For experiment [18], the species on record is Papio hamadryas. Put plainly: Antagonist activity to generalized seizures Photically induced seizures in senegalese Papio papio baboons. The procedure, abridged:
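Naturally photosensitive baboons of both sexes (4-7 kg) were dosed orally, test compounds in dilute HCl (pH 3) and references in 5% gum tragacanth, at 4 mL/kg. They were photically stimulated at hourly intervals afterwards, and the myoclonic response was graded after Killam. Threshold active dose is the first dose that protected at least two of four animals for at least 2 h.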

Experiment [19] deals with Mus musculus. Put plainly: Anticonvulsant activity in Clonic seizures when administered orally in mice. The settings on record: po. Put shortly: as §3
Experiment [20] concerns Mus musculus. Put plainly: Anticonvulsant activity in Maximal electroshock (MES) when administered orally in mice. The settings on record: po. Put shortly:
as §4

Experiment [21] is filed under the species Rattus norvegicus. Put plainly: Antagonist activity to generalized seizures kindled amygdaloid seizures in rats. The procedure, abridged: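 Male Sprague-Dawley rats (200-500 g), groups of 10, carried platinum electrodes in the right basolateral amygdala. They counted as kindled after stage-5 seizures on 3 consecutive days at 30-90 μA. A control stimulation was followed by an oral dose (5 mL/kg) and restimulation 1 h later. After-discharge duration and Racine seizure stage were compared with vehicle.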

Experiment [22] has as its system Mus musculus. Put plainly: Anticonvulsant activity in tonic seizures when administered orally in mice. The settings on record: po.
The species named for experiment [23] is Mus musculus. Put plainly: Sedative properties by the rotarod test. Put shortly: as §1
Experiment [24] relates to Mus musculus. Put plainly: Compound was evaluated for Bicuculline-induced seizures (anticonvulsant activity)when administered orally in mice. As to conditions: po. The procedure, abridged: as §2
Experiment [25] relates to Mus musculus. Put plainly: Compound was evaluated for the sedative properties by the rotarod test when 100 mg/Kg was administered in mice. Put shortly:
as §1

The subject of experiment [26] is Mus musculus. Put plainly: Compound was evaluated for Bicuculline-induced lethality (anticonvulsant activity) when administered 20 mg/Kg orally in mice. The procedure, abridged: as §2

The ED50 is the midpoint of the dose-response relation. Lower therefore signals greater potency.

On to `OC1CCN(c2ccc(-c3cc(Cl)ccc3Cl)nn2)CC1`, for which the Protected in [1] was found to be 10%. This molecule also had an ED50 in [2] of 101 mg/kg.
The molecule `O=C1CCN(c2ccc(-c3ccc(Cl)cc3Cl)nn2)CC1` came in with a Protected in experiment [3] of 50%. Further, the ED50 in experiment [4] amounted to 7.3 mg/kg; in experiment [5], 5 mg/kg; in [2] it was 7 mg/kg.
For `Oc1ccc(-c2ccc(N3CCC(O)CC3)nn2)cc1`, the Protected was found to be 10% in [6], 0% in experiment [7], 10% in [8] and 25% in experiment [9].
Take `Oc1ccccc1-c1ccc(N2CCC(O)CC2)nn1`: the Protected in experiment [10], in experiment [11] and in experiment [8] was 0% in each case.
Take `OC1CCN(c2ccc(-c3ccccn3)nn2)CC1`: the Protected was 20% in [12], 0% in experiment [13] and 0% in experiment [14].
On to `CN(C)C(=O)OC1CCN(c2ccc(-c3ccc(Cl)cc3Cl)nn2)CC1`, for which the results for the Protected in experiment [15], in experiment [16] and in experiment [17] were 20%, 66% and 30%, respectively.
In the case of `NC(=O)N1c2ccccc2C=Cc2ccccc21` [CARBAMAZEPINE], the ED50 in experiment [4] was 29 mg/kg; in experiment [19], more than 100 mg/kg; in experiment [20] it was 21 mg/kg; in experiment [22] it was 21 mg/kg; in [23] it was 95 mg/kg; in experiment [2] it was 16 mg/kg. Moreover, the Threshold active dose in experiment [18] is 100 mg/kg; in experiment [21] it was 10 mg/kg.
In the case of `OC1CCN(c2ccc(-c3ccc(Cl)cc3Cl)nn2)CC1` [ENDIXAPRINE], the 50% effective dose (ED50) in [4] came out at 8.5 mg/kg; in experiment [19], 18 mg/kg; in experiment [20] it was 14 mg/kg; in experiment [22], 11 mg/kg; in experiment [23], 34 mg/kg; in experiment [2], 8.5 mg/kg. Also, the Threshold active dose in experiment [18] was determined as 50 mg/kg; in experiment [21] it was 20 mg/kg.
Take `CCC1(c2ccccc2)C(=O)NC(=O)NC1=O` [PHENOBARBITAL]: the median effective dose (ED50) stood at 5.8 mg/kg in [24]; 15 mg/kg in [19]; 5.4 mg/kg in experiment [20]; 7 mg/kg in experiment [22]; 61 mg/kg in experiment [23]; 5.2 mg/kg in experiment [2]. Also, the values for the Threshold active dose in experiment [18] and in [21] were 5 mg/kg and 20 mg/kg, respectively.
As to `O=C1NC(=O)C(c2ccccc2)(c2ccccc2)N1` [PHENYTOIN], the Protected in experiment [25] came out at 30%; in experiment [26] it was 25%. Also, the median effective dose (ED50) in [24] is 11 mg/kg; in experiment [19], more than 80 mg/kg; in experiment [20], 23 mg/kg; in experiment [22] it was 7 mg/kg. For the same molecule, the results for the Threshold active dose in experiment [18] and in experiment [21] were 50 mg/kg and 20 mg/kg, respectively.
In the case of `CCCC(CCC)C(=O)[O-].[Na+]` [VALPROATE SODIUM], the ED50 was determined as 274 mg/kg in experiment [4]; 363 mg/kg in experiment [19]; 324 mg/kg in experiment [20]; 201 mg/kg in experiment [22]; 406 mg/kg in experiment [23]; 246 mg/kg in experiment [2]. Moreover, the Threshold active dose was determined as 300 mg/kg in experiment [18] and 200 mg/kg in experiment [21].
